In ChEMBL document CHEMBL1135711, “Evaluation of the Dmt-Tic pharmacophore: conversion of a potent delta-opioid receptor antagonist into a potent delta agonist and ligands with mixed properties” (J Med Chem, 2002):
Square brackets hold non-standard residues; d marks the D form. Peptide text beside a SMILES is read from it. * marks the point of attachment. ξ: configuration not given here. Dmt = Cc1cc(O)cc(C)c1C[C@H](N)C(=O)O; Tic = O=C(O)[C@@H]1Cc2ccccc2CN1; ξTic = O=C(O)C1Cc2ccccc2CN1; NHBn = c1ccc(CN*)cc1; NHPh = c1ccc(N*)cc1

Legend:
[1] = target: Delta-type opioid receptor (Mus musculus) (UniProt P32300); assay: Molar concentration required to double the agonist concentration to achieve the original response in mouse vas deferens (MVD); format: functional, tissue-based
Chain of Delta-type opioid receptor (Mus musculus) (P32300 whole entry): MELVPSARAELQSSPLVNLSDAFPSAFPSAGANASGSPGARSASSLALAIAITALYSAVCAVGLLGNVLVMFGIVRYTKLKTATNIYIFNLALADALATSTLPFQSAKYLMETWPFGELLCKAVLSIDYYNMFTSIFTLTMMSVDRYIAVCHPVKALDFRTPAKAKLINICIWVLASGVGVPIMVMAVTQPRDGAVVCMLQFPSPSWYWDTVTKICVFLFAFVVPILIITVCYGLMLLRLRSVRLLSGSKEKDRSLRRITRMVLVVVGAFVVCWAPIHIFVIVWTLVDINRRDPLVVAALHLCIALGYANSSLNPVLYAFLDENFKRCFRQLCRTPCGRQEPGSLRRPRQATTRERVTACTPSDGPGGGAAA

[2] = target: Delta-type opioid receptor (Rattus norvegicus, UniProt P33533); assay: Binding affinity at Opioid receptor delta 1 using rat brain receptor (P2 synaptosome) assay; format: tissue-based
Chain of Delta-type opioid receptor (Rattus norvegicus, UniProt P33533) (P33533 whole entry): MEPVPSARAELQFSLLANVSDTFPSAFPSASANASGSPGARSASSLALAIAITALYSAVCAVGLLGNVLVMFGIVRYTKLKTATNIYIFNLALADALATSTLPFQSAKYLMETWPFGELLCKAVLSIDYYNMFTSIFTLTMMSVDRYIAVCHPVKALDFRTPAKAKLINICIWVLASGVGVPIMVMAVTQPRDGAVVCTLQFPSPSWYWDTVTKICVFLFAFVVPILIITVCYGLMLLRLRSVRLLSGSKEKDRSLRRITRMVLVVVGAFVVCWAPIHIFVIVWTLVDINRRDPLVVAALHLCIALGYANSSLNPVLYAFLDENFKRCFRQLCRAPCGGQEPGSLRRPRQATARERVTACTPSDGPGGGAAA
How it was run: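 Competition binding at equilibrium on rat brain P2 synaptosomes with [3H]DPDPE for δ sites, in 50 mM HEPES pH 7.5 with MgCl2, protease inhibitors and glycerol. Incubation 120 min at 23-24 °C, then GF/C filtration and ice-cold Tris/BSA washes. Nonspecific binding defined by 2 µM DPDPE. 5-8 graded doses over 2-3 log units.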

Mu-type opioid receptor [3] = target: Mu-type opioid receptor (Rattus norvegicus, UniProt P33535); assay: Binding affinity for rat brain P2 synaptosome Opioid receptor mu 1; format: tissue-based
Chain of Mu-type opioid receptor (Rattus norvegicus, UniProt P33535) (P33535 whole entry): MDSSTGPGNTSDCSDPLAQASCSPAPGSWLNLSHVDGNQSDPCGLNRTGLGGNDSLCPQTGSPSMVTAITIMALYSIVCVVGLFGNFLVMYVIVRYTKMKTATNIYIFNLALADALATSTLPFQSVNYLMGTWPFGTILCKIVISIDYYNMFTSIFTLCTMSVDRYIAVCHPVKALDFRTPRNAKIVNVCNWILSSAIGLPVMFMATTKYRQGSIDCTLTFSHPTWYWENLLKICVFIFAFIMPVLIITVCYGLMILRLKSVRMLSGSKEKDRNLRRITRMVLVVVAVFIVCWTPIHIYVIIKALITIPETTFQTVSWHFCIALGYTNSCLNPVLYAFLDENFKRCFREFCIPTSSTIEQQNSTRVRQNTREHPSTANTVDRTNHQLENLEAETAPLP
How it was run: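 Equilibrium competition binding on rat brain P2 synaptosomes with [3H]DAGO for µ sites, in 50 mM HEPES pH 7.5 with MgCl2, protease inhibitors and glycerol. 120 min at 23-24 °C, GF/C filtration, ice-cold Tris/BSA washes. Nonspecific binding defined by 2 µM DAGO. 5-8 graded doses over 2-3 log units.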

Mus musculus [4] = organism: Mus musculus; assay: Delta or Mu antagonist activity tested in mouse vas deferens (MVD) along with, naloxone; details: read-out: pA2 (converted)
Mus musculus [5] = organism: Mus musculus; assay: Delta or Mu antagonist activity tested in mouse vas deferens (MVD) along with N,N-dimethyl-Dmt-Tic-OH; details: read-out: pA2 (converted)
Mu-type opioid receptor [6] = target: Mu-type opioid receptor (Mus musculus, UniProt P42866); assay: Opioid receptor delta 1 or Opioid receptor mu 1 antagonist activity tested in mouse vas deferens (MVD) along with N,N-dimethyl-Dmt-Tic-OH; format: functional, tissue-based; details: read-out: pA2 (converted)
Chain of Mu-type opioid receptor (Mus musculus, UniProt P42866) (P42866 whole entry): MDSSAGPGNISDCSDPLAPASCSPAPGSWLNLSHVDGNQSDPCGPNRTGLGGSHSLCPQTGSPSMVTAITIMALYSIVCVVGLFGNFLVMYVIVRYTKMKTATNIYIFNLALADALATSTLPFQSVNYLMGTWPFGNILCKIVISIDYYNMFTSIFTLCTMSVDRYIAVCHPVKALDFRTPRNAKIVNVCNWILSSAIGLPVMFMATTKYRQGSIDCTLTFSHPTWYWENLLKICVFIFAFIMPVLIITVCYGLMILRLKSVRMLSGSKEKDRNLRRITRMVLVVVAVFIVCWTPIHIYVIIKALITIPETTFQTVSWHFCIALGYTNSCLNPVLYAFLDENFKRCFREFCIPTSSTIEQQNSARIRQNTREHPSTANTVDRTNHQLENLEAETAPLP

[7] = target: T1, Delta-type opioid receptor (Mus musculus, UniProt P32300); assay: Opioid receptor delta 1 or Opioid receptor mu 1 antagonist activity tested in mouse vas deferens (MVD) along with, naloxone; format: functional, tissue-based; details: read-out: pA2 (converted)
T1 sequence (P32300 whole entry): as the sequence (P32300 whole entry) above

[8] = target: T1, Delta-type opioid receptor; assay: Negative logarithm of the molar concentration required to double the agonist concentration to achieve the original response in mouse vas deferens (MVD); format: functional, tissue-based; details: read-out: pA2 (converted)
Mu-type opioid receptor [9] = target: T2, Mu-type opioid receptor (Cavia porcellus, UniProt P97266); assay: Negative logarithm of the molar concentration of an agonist to produce 50% of the maximum effect in guinea pig ileum (mu receptor) determined by Salvadori et al.; format: functional, tissue-based
T2 sequence (P97266 whole entry): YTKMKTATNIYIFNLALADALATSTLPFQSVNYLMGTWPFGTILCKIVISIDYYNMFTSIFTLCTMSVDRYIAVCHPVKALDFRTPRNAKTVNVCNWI

Mu-type opioid receptor [10] = target: T2, Mu-type opioid receptor; assay: Negative logarithm of the molar concentration of an agonist to produce 50% of the maximum effect in guinea pig ileum (mu receptor) determined; format: functional, tissue-based

SMILES: Cc1cc(O)cc(C)c1C[C@H](N)C(=O)N1Cc2ccccc2CC1CO (stereo partly specified)
- Activity [1]: -7
- Ki [2]: 0.44 nM
- Ki (Mu-type opioid receptor [3]): 151 nM

SMILES: Cc1cc(O)cc(C)c1C[C@H](N)C(=O)N1Cc2ccccc2C[C@H]1C(=O)O (H-[Dmt]-[Tic]-OH)
- Activity [1]: -8.2

SMILES: Cc1cc(O)cc(C)c1C[C@H](N)C(=O)N1Cc2ccccc2C[C@H]1C(=O)NCc1nc2ccccc2[nH]1
- Kb (Mus musculus [4]): 35.5 nM
- Kb (Mus musculus [5]): 0.2 nM

SMILES: Cc1cc(O)cc(C)c1C[C@H](N)C(=O)N1Cc2ccccc2C[C@H]1C(=O)NCC(=O)Nc1ccccc1 (H-[Dmt]-[Tic]-Gly-NHPh)
- Kb (Mu-type opioid receptor [6]): 0.912 nM
- Kb [7]: 33.9 nM

SMILES: CC(C)[C@H](NC(=O)[C@H](CC(=O)O)NC(=O)[C@H](Cc1ccccc1)NC(=O)[C@@H](C)NC(=O)[C@@H](N)Cc1ccc(O)cc1)C(=O)N[C@H](C(=O)NCC(N)=O)C(C)C [DELTORPHIN C]
- Kb (Mus musculus [4]): 31.6 nM

SMILES: Cc1cc(O)cc(C)c1C[C@H](N)C(=O)N1Cc2ccccc2C[C@H]1c1nc2ccccc2[nH]1
- Kb [8]: 12.6 nM
- Ki [2]: 0.13 nM
- Ki (Mu-type opioid receptor [3]): 7.22 nM

SMILES: Cc1cc(O)cc(C)c1C[C@H](N)C(=O)N1Cc2ccccc2CC1C(N)=O (stereo partly specified) (H-[Dmt]-[ξTic]-NH2)
- Activity [1]: -7.2

SMILES: Cc1cc(O)cc(C)c1C[C@H](N)C(=O)N1Cc2ccccc2C[C@H]1C(=O)NCC(=O)NCc1ccccc1 (H-[Dmt]-[Tic]-Gly-NHBn)
- Ki [2]: 0.031 nM
- EC50 (Mu-type opioid receptor [9]): 2.69 nM
- Ki (Mu-type opioid receptor [3]): 0.16 nM

SMILES: Cc1cc(O)cc(C)c1C[C@H](N)C(=O)N1Cc2ccccc2C[C@H]1C(=O)NCCc1nc2ccccc2[nH]1
- Ki [2]: 0.067 nM
- EC50 (Mu-type opioid receptor [9]): 107 nM
- Ki (Mu-type opioid receptor [3]): 5.49 nM

SMILES: C[C@@H](NC(=O)[C@@H](N)Cc1ccc(O)cc1)C(=O)N[C@@H](Cc1ccccc1)C(=O)NCC(=O)N[C@@H](Cc1ccc(O)cc1)C(=O)N1CCC[C@H]1C(=O)N[C@@H](CO)C(N)=O [DERMORPHIN]
- EC50 (Mu-type opioid receptor [10]): 0.708 nM

SMILES: Cc1cc(O)cc(C)c1C[C@H](N)C(=O)N1Cc2ccccc2C[C@H]1C(=O)N[C@@H](C)C(N)=O (H-[Dmt]-[Tic]-Ala-NH2)
- Kb [8]: 10 nM
